From ChEMBL document CHEMBL1649351, “Synthesis, in vitro antimicrobial and in vivo antitumor evaluation of novel pyrimidoquinolines and its nucleoside derivatives” (Eur J Med Chem, 2011)

What was measured:
Lactococcus lactis = assay: Antibacterial activity against Streptococcus lactis at 50 mg/disk after 24 to 28 hrs by agar disk diffusion method; type: functional
HepG2 [1] = assay: Antitumor activity against human HepG2 cells xenografted in Swiss albino mouse assessed as increase mouse life span at 10 ug/kg, ip for 10 days relative to control; type: functional
Nakaseomyces glabratus = assay: Antifungal activity against Candida glabrata at 50 mg/disk after 5 days by agar disk diffusion method; type: functional
Pseudomonas aeruginosa = assay: Antibacterial activity against Pseudomonas aeruginosa at 50 mg/disk after 24 to 28 hrs by agar disk diffusion method; type: functional
HepG2 [2] = assay: Antitumor activity against human HepG2 cells xenografted in Swiss albino mouse assessed as increase of mouse survival at 10 ug/kg, ip for 10 days (reference value: 22 +/- 1.90 day); type: functional
HeLa [3] = assay: Antitumor activity against human HeLa cells xenografted in Swiss albino mouse assessed as increase mouse life span at 10 ug/kg, ip for 10 days relative to control; type: functional
Mus musculus [4] = assay: Acute toxicity in human HepG2 cells xenografted ip dosed Swiss albino mouse assessed as mortality measured up to 2 weeks; type: organism-based; settings: in vivo, 336 h
Outline: (§1)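 Adult Swiss albino mice were fasted 12 h and randomised into groups of 10. Each group got one i.p. dose from a graded series, given at 1 ml/kg body weight; controls got vehicle alone. Food and water were returned right after dosing. Mortality was followed for up to two weeks, and LD50 was taken as the dose giving 50% mortality.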

Bacillus subtilis = assay: Antibacterial activity against Bacillus subtilis at 50 mg/disk after 24 to 28 hrs by agar disk diffusion method; type: functional
Escherichia coli = assay: Antibacterial activity against Escherichia coli at 50 mg/disk after 24 to 28 hrs by agar disk diffusion method; type: functional
Mus musculus [5] = assay: Acute toxicity in human HeLa cells xenografted ip dosed Swiss albino mouse assessed as mortality measured up to 2 weeks; type: organism-based; settings: in vivo, 336 h; outline: as §1
Candida albicans = assay: Antifungal activity against Candida albicans at 50 mg/disk after 5 days by agar disk diffusion method; type: functional
HeLa [6] = assay: Antitumor activity against human HeLa cells xenografted in Swiss albino mouse assessed as increase of mouse survival at 10 ug/kg, ip for 10 days (reference value: 22 +/- 1.90 day); type: functional

## CSc1nc2c(c(=O)[nH]1)C(c1ccc([N+](=O)[O-])cc1)C1=C(CC(C)(C)CC1=O)N2[C@@H]1O[C@H](CO)[C@@H](O)[C@H](O)[C@H]1O (stereo partly specified)
Lactococcus lactis
  diameter of the inhibition zone (DIZ): 19 mm
HepG2 [1]
  Activity: 60%
Nakaseomyces glabratus
  diameter of the inhibition zone (DIZ): 9 mm
Pseudomonas aeruginosa
  diameter of the inhibition zone (DIZ): 23 mm
HepG2 [2]
  Survival: 38 days
HeLa [3]
  Activity: 61%
Mus musculus [4]
  LD50: 0.115 mg/kg
Bacillus subtilis
  diameter of the inhibition zone (DIZ): 21 mm
Escherichia coli
  diameter of the inhibition zone (DIZ): 23 mm
Mus musculus [5]
  LD50: 0.119 mg/kg
Candida albicans
  diameter of the inhibition zone (DIZ): 8 mm
HeLa [6]
  Survival: 36 days

## CC1(C)CC(=O)C2=C(C1)Nc1nc3[nH]ncn3c(=O)c1C2c1ccc([N+](=O)[O-])cc1 (stereo unspecified)
Lactococcus lactis
  diameter of the inhibition zone (DIZ): 20 mm
HepG2 [1]
  Activity: 55%
Nakaseomyces glabratus
  diameter of the inhibition zone (DIZ): 9 mm
Pseudomonas aeruginosa
  diameter of the inhibition zone (DIZ): 18 mm
HepG2 [2]
  Survival: 31 days
HeLa [3]
  Activity: 51%
Mus musculus [4]
  LD50: 0.1 mg/kg
Bacillus subtilis
  diameter of the inhibition zone (DIZ): 20 mm
Escherichia coli
  diameter of the inhibition zone (DIZ): 19 mm
Mus musculus [5]
  LD50: 0.098 mg/kg
Candida albicans
  diameter of the inhibition zone (DIZ): 9 mm
HeLa [6]
  Survival: 30 days

## Cc1cn2c(=O)c3c(nc2n1N)NC1=C(C(=O)CC(C)(C)C1)C3c1ccc([N+](=O)[O-])cc1 (stereo unspecified)
Lactococcus lactis
  diameter of the inhibition zone (DIZ): 22 mm
HepG2 [1]
  Activity: 56%
Nakaseomyces glabratus
  diameter of the inhibition zone (DIZ): 10 mm
Pseudomonas aeruginosa
  diameter of the inhibition zone (DIZ): 23 mm
HepG2 [2]
  Survival: 37 days
HeLa [3]
  Activity: 51%
Mus musculus [4]
  LD50: 0.093 mg/kg
Bacillus subtilis
  diameter of the inhibition zone (DIZ): 19 mm
Escherichia coli
  diameter of the inhibition zone (DIZ): 24 mm
Mus musculus [5]
  LD50: 0.09 mg/kg
Candida albicans
  diameter of the inhibition zone (DIZ): 9 mm
HeLa [6]
  Survival: 34 days
